The test system of assay [1] is Pseudomonas aeruginosa. The assay is described as follows: In vitro antimicrobial activity against Pseudomonas aeruginosa was evaluated by measuring the diameter of zone of inhibition. The assay is classed as functional. In outline:
(§1)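 Disc diffusion on nutrient agar seeded with the bacterium: glass microfiber discs (0.6 cm) saturated with 0.2 mL of aqueous compound solutions at different concentrations; incubation at 37°C for 48 h; diameter of growth-inhibition zone read in millimetres.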

Assay [2] has as its system Staphylococcus aureus. As to the kind of experiment: In vitro antimicrobial activity against Staphylococcus aureus was evaluated by measuring the diameter of zone of inhibition. The format is functional. In outline:
as §1

Assay [3] has as its system Escherichia coli. The assay is described as follows: In vitro antimicrobial activity against Escherichia coli was evaluated by measuring the diameter of zone of inhibition. The format is functional. A digest of the protocol:
as §1

Assay [4] deals with Staphylococcus aureus. The assay is described as follows: In vitro antimicrobial activity against Staphylococcus aureus was evaluated by measuring the diameter of zone of inhibition; NS denotes no significant inhibition. The format is functional, organism-based. In outline:
as §1

Assay [5] deals with Escherichia coli. As to the kind of experiment: In vitro antimicrobial activity against Escherichia coli was evaluated by measuring the diameter of zone of inhibition; NS denotes no significant inhibition. The assay is classed as functional, organism-based. A digest of the protocol:
as §1

Assay [6] deals with Candida albicans. The assay is described as follows: In vitro antifungal activity against Candida albicans was evaluated by measuring the diameter of zone of inhibition; NS denotes no significant inhibition. The assay is classed as functional, organism-based. A digest of the protocol: (§2)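 Disc diffusion: glass microfiber discs (0.6 cm) saturated with 0.2 mL of aqueous compound solutions at various concentrations, placed on malt extract agar seeded with the yeast; plates incubated at 28°C for 96 h; inhibition zone diameter measured in mm.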

Assay [7] relates to Pseudomonas aeruginosa. As to the kind of experiment: In vitro antimicrobial activity against Pseudomonas aeruginosa was evaluated by measuring the diameter of zone of inhibition; NS denotes no significant inhibition. The assay is classed as functional, organism-based. A digest of the protocol:
as §1

Assay [8] relates to Candida albicans. The assay is described as follows: In vitro antifungal activity against Candida albicans was evaluated by measuring the diameter of zone of inhibition. The assay is classed as functional. In outline: as §2

Turning to `Cc1c(/C(=N/NC(N)=O)c2ccccc2)nnc2c3c(-c4ccccc4)c(-c4ccccc4)nnc3nn12`, the Inhibition in assay [1] was 2 mm; in assay [2], 4 mm; in assay [3] it was 3 mm.

On to `Cc1c(C(=O)N/N=C/c2ccc(Cl)cc2)nnc2c3c(-c4ccccc4)c(-c4ccccc4)nnc3nn12`, for which the Inhibition entry in assay [4], in assay [5], in assay [6] and in assay [7] was “No inhibition” in each case.

Consider `Cc1cnnc2c3c(-c4ccccc4)c(-c4ccccc4)nnc3nn12`, for which the Inhibition entry in assay [4], in assay [5], in assay [6] and in assay [7] was “No inhibition” throughout.

On to `COc1ccc(/C=N/NC(=O)c2nnc3c4c(-c5ccccc5)c(-c5ccccc5)nnc4nn3c2C)cc1`, for which, in assay [2], the Inhibition was determined as 3 mm.

For `O=C(NNc1ccccc1)c1nnc2c3c(-c4ccccc4)c(-c4ccccc4)nnc3nn2c1-c1ccccc1`, the Inhibition entry in assay [4], in assay [5], in assay [6] and in assay [7] was “No inhibition” in each case.

In turn, `Cc1c(C(=O)N/N=C/c2ccco2)nnc2c3c(-c4ccccc4)c(-c4ccccc4)nnc3nn12` showed an Inhibition in assay [3] of 2 mm.

Compound `Cc1c(C(=O)N/N=C/c2ccc[nH]2)nnc2c3c(-c4ccccc4)c(-c4ccccc4)nnc3nn12` displayed an Inhibition in assay [3] of 2 mm.

Take `NNC(=O)c1nnc2c3c(-c4ccccc4)c(-c4ccccc4)nnc3nn2c1-c1ccccc1`: the Inhibition result in assay [4], in assay [5], in assay [6] and in assay [7] was “No inhibition” each time.

`Cc1ccc(/C=N/NC(=O)c2nnc3c4c(-c5ccccc5)c(-c5ccccc5)nnc4nn3c2C)s1` gave an Inhibition in assay [8] of 2 mm.

Consider `CCOC(=O)c1nnc2c3c(-c4ccccc4)c(-c4ccccc4)nnc3nn2c1-c1ccccc1`, for which the Inhibition result in assay [4], in assay [5], in assay [6] and in assay [7] was “No inhibition” throughout.

Regarding `Cc1c(C(=O)NNc2ccccc2)nnc2c3c(-c4ccccc4)c(-c4ccccc4)nnc3nn12`, the Inhibition result in assay [4], in assay [5], in assay [6] and in assay [7] was “No inhibition” each time.

With `Cc1c(C(=O)N/N=C/c2ccccc2)nnc2c3c(-c4ccccc4)c(-c4ccccc4)nnc3nn12`, the Inhibition entry in assay [4], in assay [5], in assay [6] and in assay [7] was “No inhibition” throughout.

Turning to `NC(=O)NNC(=O)c1nnc2c3c(-c4ccccc4)c(-c4ccccc4)nnc3nn2c1-c1ccccc1`, the Inhibition result in assay [4], in assay [5], in assay [6] and in assay [7] was “No inhibition” in each case.

For the compound `C/C(=N\NC(N)=O)c1nnc2c3c(-c4ccccc4)c(-c4ccccc4)nnc3nn2c1C`, the Inhibition entry in assay [4], in assay [5], in assay [6] and in assay [7] was “No inhibition” in each case.

Consider `CC(=O)c1nnc2c3c(-c4ccccc4)c(-c4ccccc4)nnc3nn2c1C`, for which the values for the Inhibition in assay [2] and in assay [8] were 4 mm and 3 mm, respectively.

In the case of `Cc1c(C(=O)N/N=C/c2ccc3ccccc3c2)nnc2c3c(-c4ccccc4)c(-c4ccccc4)nnc3nn12`, the Inhibition entry in assay [4], in assay [5], in assay [6] and in assay [7] was “No inhibition” throughout.

Regarding `Cc1c(C(=O)N/N=C/c2cccs2)nnc2c3c(-c4ccccc4)c(-c4ccccc4)nnc3nn12`, the Inhibition in assay [2] and in assay [3] was 2 mm each time.

For `c1ccc(-c2nnc3nn4c(-c5ccccc5)cnnc4c3c2-c2ccccc2)cc1`, the Inhibition entry in assay [4], in assay [5], in assay [6] and in assay [7] was “No inhibition” throughout.

The compound `Cc1c(C(=O)N/N=C/c2ccc([N+](=O)[O-])cc2)nnc2c3c(-c4ccccc4)c(-c4ccccc4)nnc3nn12` showed an Inhibition in assay [3] of 5 mm.

As to `O=C(O)c1nnc2c3c(-c4ccccc4)c(-c4ccccc4)nnc3nn2c1-c1ccccc1`, the Inhibition result in assay [4], in assay [5], in assay [6] and in assay [7] was “No inhibition” throughout.

`Cc1c(/C(=N/Nc2ccccc2)c2ccccc2)nnc2c3c(-c4ccccc4)c(-c4ccccc4)nnc3nn12`: the Inhibition result in assay [4], in assay [5], in assay [6] and in assay [7] was “No inhibition” in each case.

In the case of `Cc1c(C(=O)NNC(N)=O)nnc2c3c(-c4ccccc4)c(-c4ccccc4)nnc3nn12`, the Inhibition result in assay [4], in assay [5], in assay [6] and in assay [7] was “No inhibition” throughout.

With `Cc1c(C(=O)O)nnc2c3c(-c4ccccc4)c(-c4ccccc4)nnc3nn12`, the Inhibition entry in assay [4], in assay [5], in assay [6] and in assay [7] was “No inhibition” each time.

As for `Cc1c(/C(=N/N)c2ccccc2)nnc2c3c(-c4ccccc4)c(-c4ccccc4)nnc3nn12`, the Inhibition entry in assay [4], in assay [5], in assay [6] and in assay [7] was “No inhibition” each time.

For the compound `Cc1ccc(/C=N/NC(=O)c2nnc3c4c(-c5ccccc5)c(-c5ccccc5)nnc4nn3c2C)o1`, the Inhibition entry in assay [4], in assay [5], in assay [6] and in assay [7] was “No inhibition” each time.

For the compound `CCOC(=O)c1nnc2c3c(-c4ccccc4)c(-c4ccccc4)nnc3nn2c1C`, the Inhibition result in assay [4], in assay [5], in assay [6] and in assay [7] was “No inhibition” each time.

For the compound `Cc1c(C(=O)N/N=C/c2cccn2C)nnc2c3c(-c4ccccc4)c(-c4ccccc4)nnc3nn12`, the Inhibition entry in assay [4], in assay [5], in assay [6] and in assay [7] was “No inhibition” in each case.
